Laboratory results reported in ChEMBL document CHEMBL2311462, “Design, synthesis, and functional evaluation of leukocyte function associated antigen-1 antagonists in early and late stages of cancer development” (J Med Chem, 2013).
pKd: −log10 of the molar value. One block for each compound: values may come before it. The source made the active and inactive calls. The calls are words filed in the database; no cut-off is given here.

How the values were obtained:
[1] = target: T1, Integrin alpha-L (Mus musculus) (UniProt P24063); test: Inhibition of LFA-1/ICAM-1 interaction in mouse CT26 cells assessed as PMA-induced adhesion to ICAM-1 expressing HSE cells at 20 ug/ 5 x 10^5 cells by fluorometric microplate reader analysis; assay type: cell-based
T1 sequence (whole entry): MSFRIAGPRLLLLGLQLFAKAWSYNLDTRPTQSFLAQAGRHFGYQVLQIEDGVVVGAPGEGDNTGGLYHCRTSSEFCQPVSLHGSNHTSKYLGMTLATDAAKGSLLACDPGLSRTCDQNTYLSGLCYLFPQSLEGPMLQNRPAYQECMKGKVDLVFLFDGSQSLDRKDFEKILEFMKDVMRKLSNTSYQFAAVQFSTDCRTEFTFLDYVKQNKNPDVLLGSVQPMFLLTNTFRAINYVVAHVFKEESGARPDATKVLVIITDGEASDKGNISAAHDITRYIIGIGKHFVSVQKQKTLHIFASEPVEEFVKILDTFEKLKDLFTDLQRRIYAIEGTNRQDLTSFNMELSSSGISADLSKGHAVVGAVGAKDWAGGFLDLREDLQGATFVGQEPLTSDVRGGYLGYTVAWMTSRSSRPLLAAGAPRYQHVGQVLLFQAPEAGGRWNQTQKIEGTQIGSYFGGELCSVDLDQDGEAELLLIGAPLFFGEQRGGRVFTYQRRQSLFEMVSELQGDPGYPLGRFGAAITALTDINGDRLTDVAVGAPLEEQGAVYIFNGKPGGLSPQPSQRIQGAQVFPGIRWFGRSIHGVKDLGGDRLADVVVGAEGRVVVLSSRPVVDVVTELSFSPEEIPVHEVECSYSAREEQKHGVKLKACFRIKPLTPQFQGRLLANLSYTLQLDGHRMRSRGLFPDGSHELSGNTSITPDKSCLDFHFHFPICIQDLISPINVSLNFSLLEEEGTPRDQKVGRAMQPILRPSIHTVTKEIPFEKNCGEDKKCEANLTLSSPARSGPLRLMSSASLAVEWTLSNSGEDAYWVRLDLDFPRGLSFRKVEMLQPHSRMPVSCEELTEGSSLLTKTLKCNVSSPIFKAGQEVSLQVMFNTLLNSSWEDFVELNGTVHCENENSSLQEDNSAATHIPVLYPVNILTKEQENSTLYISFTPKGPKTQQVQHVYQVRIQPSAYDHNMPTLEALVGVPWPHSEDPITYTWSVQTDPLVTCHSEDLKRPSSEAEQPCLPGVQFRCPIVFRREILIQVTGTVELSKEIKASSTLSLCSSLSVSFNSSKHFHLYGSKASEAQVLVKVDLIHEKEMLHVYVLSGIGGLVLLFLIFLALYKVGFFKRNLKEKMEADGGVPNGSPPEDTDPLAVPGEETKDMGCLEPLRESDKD
Outline: (§1)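 CT26-CC or Lim51b-CC cells were stimulated with PMA and preincubated for 30 min with compound or anti-LFA-1 antibody. Adhesion to hepatic sinusoidal endothelial cells was then quantified using a previously validated in vitro bioassay. Significance was assessed by ANOVA with Bonferroni post hoc test.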

[2] = test system: CT26; test: Antitumor activity against mouse CT26 cells allografted in BALB/c mouse assessed as decrease in expression level of protein Ki67 at 2.5 mg/kg, sc measured on day 15 relative to control; assay type: functional; set-up: scale not given: the % may be the effect or the level left; settings: route subcutaneous
Outline: (§2)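 BALB/c mice were injected subcutaneously with 5 × 10⁵ CT26-CC cells. Compound/PAMAM G3.5 was then given as daily subcutaneous injections at 2.5 mg/kg. Primary tumors were removed on day 15 and their volume was measured. Ki67 was scored by immunohistochemistry as the percentage of positive tumor cells across 10 random fields. Significance was assessed by ANOVA with a post hoc test.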

[3] = test system: CT26; test: Antitumor activity against mouse CT26 cells allografted in BALB/c mouse assessed as decrease in tumor volume at 2.5 mg/kg, sc measured on day 15 relative to control; assay type: functional; set-up: scale not given: the % may be the effect or the level left; settings: route subcutaneous; outline: as §2
[4] = target: Integrin alpha-2 (Homo sapiens) (UniProt P17301); test: Binding affinity to integrin alpha2 I-domain (unknown origin)
Chain of Integrin alpha-2 (Homo sapiens) (P17301 whole entry): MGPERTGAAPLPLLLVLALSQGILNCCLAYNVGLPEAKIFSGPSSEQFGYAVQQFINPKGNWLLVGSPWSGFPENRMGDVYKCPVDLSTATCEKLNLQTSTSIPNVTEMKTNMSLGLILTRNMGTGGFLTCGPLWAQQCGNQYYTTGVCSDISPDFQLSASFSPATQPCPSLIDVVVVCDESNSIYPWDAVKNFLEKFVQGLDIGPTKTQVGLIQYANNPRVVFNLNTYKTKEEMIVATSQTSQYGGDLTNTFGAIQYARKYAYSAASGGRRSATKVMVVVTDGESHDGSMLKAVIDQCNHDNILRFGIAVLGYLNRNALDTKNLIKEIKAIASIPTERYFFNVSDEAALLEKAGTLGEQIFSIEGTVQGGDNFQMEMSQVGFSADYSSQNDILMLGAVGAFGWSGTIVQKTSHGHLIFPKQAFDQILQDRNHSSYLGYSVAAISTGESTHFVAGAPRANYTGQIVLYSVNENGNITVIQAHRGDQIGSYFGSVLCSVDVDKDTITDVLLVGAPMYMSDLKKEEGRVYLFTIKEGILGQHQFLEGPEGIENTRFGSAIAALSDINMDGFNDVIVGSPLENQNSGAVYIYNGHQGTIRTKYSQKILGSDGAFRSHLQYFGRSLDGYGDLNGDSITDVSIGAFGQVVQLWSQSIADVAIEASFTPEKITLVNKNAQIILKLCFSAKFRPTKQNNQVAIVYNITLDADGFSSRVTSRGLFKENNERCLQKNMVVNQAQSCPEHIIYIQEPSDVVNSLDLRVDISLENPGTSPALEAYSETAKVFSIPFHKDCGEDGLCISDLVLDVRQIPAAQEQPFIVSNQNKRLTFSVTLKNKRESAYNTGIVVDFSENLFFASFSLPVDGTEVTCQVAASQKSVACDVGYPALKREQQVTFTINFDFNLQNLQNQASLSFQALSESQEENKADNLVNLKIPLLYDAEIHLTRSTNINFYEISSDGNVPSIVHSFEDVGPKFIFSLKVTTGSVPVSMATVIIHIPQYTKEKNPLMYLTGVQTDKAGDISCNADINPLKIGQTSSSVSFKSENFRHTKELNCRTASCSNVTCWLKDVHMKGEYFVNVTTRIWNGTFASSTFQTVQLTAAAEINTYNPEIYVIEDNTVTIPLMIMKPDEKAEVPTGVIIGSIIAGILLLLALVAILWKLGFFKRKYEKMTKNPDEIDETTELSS

[5] = species on record: Homo sapiens; test: Binding affinity to protein G B1-domain (unknown origin)
[6] = target: T2, Integrin alpha-L (Homo sapiens, UniProt P20701); test: Binding affinity to I-domain of human integrin alphaL (amino acid residues 128 to 307) plus initial methionine expressed in Escherichia coli by NMR spectroscopy
T2 sequence (P20701 whole entry): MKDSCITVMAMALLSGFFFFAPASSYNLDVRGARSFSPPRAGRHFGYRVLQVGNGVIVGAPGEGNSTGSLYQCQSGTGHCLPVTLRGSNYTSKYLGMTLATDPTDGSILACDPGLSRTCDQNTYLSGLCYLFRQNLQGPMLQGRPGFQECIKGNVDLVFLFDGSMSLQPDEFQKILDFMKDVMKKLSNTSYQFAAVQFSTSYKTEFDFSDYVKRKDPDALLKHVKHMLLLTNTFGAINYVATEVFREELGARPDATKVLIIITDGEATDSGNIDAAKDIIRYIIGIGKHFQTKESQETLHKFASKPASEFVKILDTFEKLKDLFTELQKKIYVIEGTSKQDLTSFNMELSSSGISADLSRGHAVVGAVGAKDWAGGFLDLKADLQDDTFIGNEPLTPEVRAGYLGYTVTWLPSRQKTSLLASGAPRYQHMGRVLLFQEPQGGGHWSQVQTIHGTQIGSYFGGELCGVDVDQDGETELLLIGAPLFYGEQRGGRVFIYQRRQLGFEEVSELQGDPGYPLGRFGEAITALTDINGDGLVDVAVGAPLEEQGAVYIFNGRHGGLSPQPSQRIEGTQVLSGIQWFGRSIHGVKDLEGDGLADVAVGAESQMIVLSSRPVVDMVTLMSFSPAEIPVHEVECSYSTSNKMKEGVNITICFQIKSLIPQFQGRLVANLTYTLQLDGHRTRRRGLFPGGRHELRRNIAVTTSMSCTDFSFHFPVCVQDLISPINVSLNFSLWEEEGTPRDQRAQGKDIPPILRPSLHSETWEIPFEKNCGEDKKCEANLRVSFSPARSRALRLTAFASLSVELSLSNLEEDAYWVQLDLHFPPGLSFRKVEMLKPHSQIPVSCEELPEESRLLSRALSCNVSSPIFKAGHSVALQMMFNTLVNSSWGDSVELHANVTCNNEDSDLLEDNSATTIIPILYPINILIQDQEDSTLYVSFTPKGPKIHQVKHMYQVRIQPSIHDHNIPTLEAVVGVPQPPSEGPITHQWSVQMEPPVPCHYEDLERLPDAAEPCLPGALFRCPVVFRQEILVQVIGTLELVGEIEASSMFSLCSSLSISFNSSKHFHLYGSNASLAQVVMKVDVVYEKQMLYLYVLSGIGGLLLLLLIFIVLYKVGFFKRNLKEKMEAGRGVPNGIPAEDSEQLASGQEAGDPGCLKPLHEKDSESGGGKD

[7] = target: T3, Integrin alpha-L (Homo sapiens) (UniProt P20701); test: Inhibition of LFA-1/ICAM-1 interaction in human peripheral blood leukocytes assessed as reduction on PMA-induced adhesion to immobilized human recombinant ICAM-1 at 20 ug/ 5 x 10^5 cells after 30 mins by fluorescence assay; assay type: cell-based
T3 sequence (whole entry): T2 sequence (P20701 whole entry)
Outline: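 Human peripheral blood leukocytes were stimulated with PMA and preincubated with compound. Adhesion to immobilized recombinant human ICAM-1, a commercial form containing all five extracellular domains, was then quantified. Significance was assessed by ANOVA with Bonferroni post hoc test.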

[8] = target: T1, Integrin alpha-L (Mus musculus); test: Inhibition of LFA-1/ICAM-1 interaction in mouse Lim51b cells assessed as PMA-induced adhesion to ICAM-1 expressing HSE cells at 20 ug/ 5 x 10^5 cells after 30 mins by fluorometric microplate reader analysis; assay type: cell-based; outline: as §1
[9] = test system: B16; test: Inhibition of VEGF production in mouse B16 M cells at 10 ug/ml preincubated for 30 mins prior to ICAM addition measured after 2 hrs by ELISA; assay type: functional, cell-based
[10] = test system: B16M; test: Inhibition of VLA-4/VCAM-1 interaction in mouse B16M cells assessed as PMA-induced adhesion to immobilized VCAM-1 at 25 ug/ 5 x 10^5 cells after 30 mins by microplate reader analysis; assay type: cell-based
[11] = test system: CT26; test: Antimetastatic activity against mouse CT26 cells allografted in BALB/c mouse assessed as decrease in cancer cell volume in liver at 10 ug/ml preincubated for 30 mins prior to inoculation measured on day 14 relative to control; assay type: functional
Outline: (§3)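 Male BALB/c mice, 6–8 weeks old and anesthetized (n = 10 per group; three independent experiments), received an intrasplenic injection of 1.5 × 10⁵ viable CT26-CC cells in 0.1 mL Hank's balanced salt solution. Mice were killed on day 14. Densitometric and stereological image analysis gave metastases per 100 mm³ liver (fifteen sections per liver) and the percentage of liver volume occupied.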

[12] = test system: CT26; test: Antimetastatic activity against mouse CT26 cells allografted in BALB/c mouse assessed as reduction in metastasis density at 10 ug/ml preincubated for 30 mins prior to inoculation measured on day 14 relative to control; assay type: functional; outline: as §3
[13] = test system: B16; test: Inhibition of VEGF production in mouse B16 M cells at 10 ug/ml preincubated for 30 mins prior to H2O2 addition measured after 2 hrs by ELISA; assay type: functional, cell-based
[14] = Binding affinity to I-domain of human integrin alphaL (amino acid residues 128 to 307) plus initial methionine K287C/K294C mutant expressed in BL21 cells by NMR spectroscopy; assay type: cell-based
[15] = test system: BL21; test: Inhibition of I-domain of human integrin alphaL (amino acid residues 128 to 307) plus initial methionine K287C/K294C mutant-ICAM1 interaction expressed in BL21 cells after 4 hrs by NMR analysis

SMILES: CC[C@H](C)[C@H](OCc1ccccc1)[C@H]1[C@H]([N+](=O)[O-])[C@H](c2ccccc2)N[C@@H]1C(=O)NCCCCC(=O)O
inhibition [1]: Active

SMILES: CC[C@H](C)[C@H](OCc1ccccc1F)[C@H]1[C@H]([N+](=O)[O-])[C@H](c2ccsc2)N[C@@H]1C(=O)NCCC(=O)O
inhibition [1]: inactive

SMILES: CC[C@H](C)[C@H](OCc1ccccc1)[C@H]1[C@H]([N+](=O)[O-])[C@H](c2ccccc2)N(C(=O)CN)[C@]1(C)C(=O)NCCC(=O)O
inhibition [1]: Active
Activity [2]: 40%
Activity [3]: 77%

SMILES: CC[C@H](C)C(=O)O[C@H]1C[C@@H](C)C=C2C=C[C@H](C)[C@H](CC[C@@H]3C[C@@H](O)CC(=O)O3)[C@H]21
Activity [4]: inactive

SMILES: CC[C@H](C)[C@H](OCc1ccccc1)[C@H]1[C@H]([N+](=O)[O-])[C@H](c2ccccc2)N[C@@H]1C(=O)NCCCCCC(=O)O
inhibition [1]: Active
inhibition [7]: Active
Activity [2]: 40%
Activity [3]: 85%

SMILES: CC[C@H](C)[C@H](OCc1ccccc1)[C@H]1[C@H]([N+](=O)[O-])[C@H](c2ccccc2)N[C@@H]1C(=O)NCCC(=O)O
inhibition [1]: Active
inhibition [8]: Active

SMILES: CC[C@H](C)[C@H](OCc1ccccc1)[C@H]1[C@H]([N+](=O)[O-])[C@H](c2ccccc2)N[C@@H]1C(=O)NCC(=O)O
inhibition [1]: inactive

More lines, main results first:

inhibition [1]: Active
Activity [5]: inactive
Activity [4]: inactive
pKd [6]: 5.13
SMILES: CC[C@H](C)[C@H](OCc1ccccc1)[C@H]1[C@H]([N+](=O)[O-])[C@H](c2ccccc2)N[C@]1(C)C(=O)NCCCC(=O)O

inhibition [1]: Active
SMILES: CC[C@H](C)[C@H](OCc1ccccc1)[C@H]1[C@H]([N+](=O)[O-])[C@H](c2ccccc2)N[C@]1(C)C(=O)NCCCCCC(=O)O

inhibition [1]: Active
SMILES: CC[C@H](C)[C@H](OCc1ccccc1)[C@H]1[C@H]([N+](=O)[O-])[C@H](c2ccccc2)N[C@@H]1C(=O)NCCCC(=O)O

inhibition [1]: Active
inhibition [7]: Active
inhibition [8]: Active
pKd [6]: 5.00
SMILES: CC[C@H](C)[C@H](OCc1ccccc1)[C@H]1[C@H]([N+](=O)[O-])[C@H](c2ccccc2)N[C@]1(C)C(=O)NCCC(=O)O
inhibition [9]: Active
inhibition [10]: inactive
fold change (FC) [11]: 25
fold change (FC) [12]: 25
inhibition [13]: Active
pKd [14]: 4.09
inhibition [15]: inactive

inhibition [1]: Active
SMILES: CC[C@H](C)[C@H](OCc1ccccc1)[C@H]1[C@H]([N+](=O)[O-])[C@H](c2ccccc2)N[C@]1(C)C(=O)NCCCCC(=O)O
